Measurements from ChEMBL document CHEMBL2010694, “Indolyl and dihydroindolyl N-glycinamides as potent and in vivo active NPY5 antagonists” (Bioorg Med Chem Lett, 2012).

Columns and labels:
Cytochrome P450 2D6 = Cytochrome P450 2D6 (Homo sapiens, UniProt P10635); experiment: Inhibition of CYP2D6; assay type: ADME
[1] = Drug uptake in cPP-induced feeding Sprague-Dawley rat model brain at 10 mg/kg, po after 1 hr; assay type: ADME, organism-based; set-up: dose 10 mg/kg, route oral; conditions: read-out: Drug uptake
How it was run: (§1)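 Satellite animals from the cPP feeding study dosed orally at 0.1, 1 or 10 mg/kg; plasma (ng/mL) and brain (ng/g) levels measured 1 h after dosing.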

[2] = Plasma concentration in cPP-induced feeding Sprague-Dawley rat model at 1 mg/kg, po after 1 hr; assay type: ADME, organism-based; set-up: dose 1 mg/kg, route oral; how it was run: as §1
[3] = Drug uptake in Sprague-Dawley rat brain at 10 mg/kg, po after 1 hr by LC-MS/MS analysis; assay type: ADME, organism-based; set-up: dose 10 mg/kg, route oral; conditions: read-out: Drug uptake
How it was run: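 Male Sprague-Dawley rats (300–350 g), femoral artery cannulated; single 10 mg/kg oral dose in an appropriate vehicle, N = 3. Blood taken predose, 1, 2 and 4 h; brains then collected and stored at -80 °C. Equal portions of plasma or homogenized brain from the three rats pooled per time point, protein precipitated, quantified by LC/MS/MS.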

Rattus norvegicus = experiment: Antiobesity activity in po dosed cPP-induced feeding Sprague-Dawley rat model assessed as reduction in food intake measured 1 hr post cpp challenge; assay type: functional
How it was run: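 Rats pretreated orally at 0.1, 1 or 10 mg/kg (vehicle 20% cyclodextrin) 1 h before intracerebroventricular infusion of Y5-selective peptide agonist cPP, 0.6 nmol in normal saline; food intake recorded, n = 7–14 per group.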

[4] = molecular target: T1, Neuropeptide Y receptor type 5 (Homo sapiens, UniProt Q15761); experiment: Displacement of [125I]peptide YY from human NPY5 receptor
T1 sequence (Q15761 whole entry): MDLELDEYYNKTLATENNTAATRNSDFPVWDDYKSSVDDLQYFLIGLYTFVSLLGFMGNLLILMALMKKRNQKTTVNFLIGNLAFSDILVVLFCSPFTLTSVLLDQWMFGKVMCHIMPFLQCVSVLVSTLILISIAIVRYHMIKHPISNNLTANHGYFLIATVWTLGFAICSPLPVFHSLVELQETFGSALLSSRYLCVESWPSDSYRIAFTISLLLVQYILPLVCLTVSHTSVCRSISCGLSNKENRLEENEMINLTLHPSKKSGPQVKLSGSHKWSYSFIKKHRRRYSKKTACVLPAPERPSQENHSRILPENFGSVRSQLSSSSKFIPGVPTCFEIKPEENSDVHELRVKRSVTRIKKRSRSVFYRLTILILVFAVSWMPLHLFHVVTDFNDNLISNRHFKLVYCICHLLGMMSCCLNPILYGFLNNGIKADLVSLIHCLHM

Liver microsomes = experiment: Intrinsic clearance in human liver microsomes at 1 uM by LC/MS analysis; assay type: ADME, Microsome
How it was run: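 Compound incubated with human or rat liver microsomes; reaction quenched with acetonitrile, centrifuged, and remaining drug in supernatant measured by LC/MS to estimate T1/2, from which intrinsic clearance was derived.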

[5] = Half life in Sprague-Dawley rat plasma at 2 mg/kg, po and 1 mg/kg, iv after 24 hrs wash out period by HPLC analysis; assay type: ADME, organism-based
How it was run: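 Male Sprague-Dawley rats (200–250 g), jugular and carotid artery cannulated; compound dissolved in 20% beta cyclodextrin, pH adjusted with methane sulfonic acid. Serial blood sampled at 12 time points over 24 h post dose by automated sampler; plasma from centrifugation analysed by HPLC; PK parameters by non-compartmental analysis of plasma concentration–time profile.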

MDR = experiment: Apparent permeability from apical to basolateral side in MDCK cells expressing MDR; assay type: ADME, cell-based, Canis lupus familiaris; conditions: dog, MDCK-MDR1
How it was run: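 Bidirectional permeability (A–B and B–A) across a Pgp-overexpressing mdr-MDCK cell monolayer; efflux ratio derived from the two Papp values, given in 10^-6 cm/s.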

Sequence of Cytochrome P450 2D6 (P10635 whole entry): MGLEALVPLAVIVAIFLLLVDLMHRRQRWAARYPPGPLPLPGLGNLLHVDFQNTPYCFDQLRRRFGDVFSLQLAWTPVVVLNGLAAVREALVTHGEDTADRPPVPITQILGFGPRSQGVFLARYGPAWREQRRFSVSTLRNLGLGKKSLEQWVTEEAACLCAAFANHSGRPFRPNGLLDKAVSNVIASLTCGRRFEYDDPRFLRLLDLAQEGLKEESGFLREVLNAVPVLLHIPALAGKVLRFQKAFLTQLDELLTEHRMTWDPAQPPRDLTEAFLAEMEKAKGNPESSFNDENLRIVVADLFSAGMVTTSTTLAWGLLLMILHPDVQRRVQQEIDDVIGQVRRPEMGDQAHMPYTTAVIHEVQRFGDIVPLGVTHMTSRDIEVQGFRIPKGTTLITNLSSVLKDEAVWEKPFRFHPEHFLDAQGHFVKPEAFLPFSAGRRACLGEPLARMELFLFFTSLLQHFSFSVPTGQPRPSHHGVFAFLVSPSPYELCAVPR

IC50 (Cytochrome P450 2D6): > 40000 nM
concentration at 1 h [1]: 151 ng/g
concentration at 1 h [2]: 516 ng/mL
concentration at 1 h [3]: 295 nM
Ki [4]: 0.5 nM
CLH (Liver microsomes): 3.6 L/min
half-life [5]: 4.4 h
Papp A→B (MDR): 2.31 ×10⁻⁶ cm/s
SMILES: CC(C)S(=O)(=O)NC[C@H]1CC[C@H](NC(=O)CN2CCc3cc(Cl)ccc32)CC1
Activity (Rattus norvegicus): Dose-dependent effect
minimal effective dose (Rattus norvegicus; read-out: MED): < 0.1 mg/kg
